Laboratory results: ChEMBL document CHEMBL6134787, “Fexinidazole optimization: enhancing anti-leishmanial profile, metabolic stability and hERG safety” (RSC Med Chem, 2024)

Legend:
Leishmania major = test: Antileishmanial activity against wild type Leishmania major FV1 promastigotes […] assessed as inhibition of parasite growth incubated for 72 hrs by automatic microtiter plate reader analysis; assay type: functional, organism-based
In short: (§1)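 Promastigotes were grown in Schneider's medium (4 mM glutamine, gentamicin, 10% heat-inactivated FBS, pH 6.9, 27 °C). Cells were seeded at 1.5 × 10^5/well and exposed to a concentration series for 72 h at 27 °C.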

RAW264.7 = test: Cytotoxicity against mouse RAW264.7 cells assessed as inhibition of cell growth incubated for 72 hrs by MTS assay; assay type: functional, cell-based; details: RAW264.7, 72 h
In short: (§2)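 Cells in DMEM + 10% heat-inactivated FBS with penicillin/streptomycin at 37 °C, 5% CO2. They were seeded at 1 × 10^4/well and incubated with a concentration series for 72 h at 37 °C. Viability was read by MTS/PMS assay at 490 nm and IC50 derived.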

Leishmania donovani [1] = test: Antileishmanial activity against miltefosine resistant Leishmania donovani HU3MILR40 promastigotes […] assessed as inhibition of parasite growth incubated for 72 hrs by automatic microtiter plate reader analysis; assay type: functional, organism-based
In short: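 Promastigote (free parasite) assay: Schneider's Drosophila medium with 4 mM glutamine, 25 μg mL−1 gentamicin, 10% heat-inactivated FBS, pH 6.9, 27 °C. 1.5 × 10^5 promastigotes per well exposed to a concentration series for 72 h at 27 °C.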

Leishmania donovani [2] = test: Antileishmanial activity against wild type Leishmania donovani HU3 promastigotes […] assessed as inhibition of parasite growth incubated for 72 hrs by automatic microtiter plate reader analysis; assay type: functional, organism-based
[3] = Metabolic stability in rat liver S9 fraction assessed as compound remaining at 20 uM measured after 32 mins in presence of NADP and GSH by HPLC analysis; assay type: ADME, subcellular; details: read-out: Stability
In short: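 Rat liver S9 (final 4 mg/mL) in 50 mM phosphate pH 7.4 with NADPH-regenerating system (0.3 mM NADP+, 5.3 mM glucose-6-phosphate, G6PDH), 10 mM MgCl2 and 5 mM EDTA. Pre-warmed 10 min at 37 °C, then 20 μM compound and 5.5 μM GSH added. Samples taken at 0, 16 and 32 min were quenched in ice-cold acetonitrile. HPLC (254/280 nm) peak area was expressed relative to 0 min.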

[4] = target: T1, Voltage-gated inwardly rectifying potassium channel KCNH2 (Homo sapiens, UniProt Q12809); test: Inhibition of human ERG stably overexpressed in HEK293 cells incubated for 30 mins by FLIPR assay; assay type: toxicity, cell-based; details: human, hek293, 0.5 h; time 30 min
T1 sequence (Q12809 whole entry): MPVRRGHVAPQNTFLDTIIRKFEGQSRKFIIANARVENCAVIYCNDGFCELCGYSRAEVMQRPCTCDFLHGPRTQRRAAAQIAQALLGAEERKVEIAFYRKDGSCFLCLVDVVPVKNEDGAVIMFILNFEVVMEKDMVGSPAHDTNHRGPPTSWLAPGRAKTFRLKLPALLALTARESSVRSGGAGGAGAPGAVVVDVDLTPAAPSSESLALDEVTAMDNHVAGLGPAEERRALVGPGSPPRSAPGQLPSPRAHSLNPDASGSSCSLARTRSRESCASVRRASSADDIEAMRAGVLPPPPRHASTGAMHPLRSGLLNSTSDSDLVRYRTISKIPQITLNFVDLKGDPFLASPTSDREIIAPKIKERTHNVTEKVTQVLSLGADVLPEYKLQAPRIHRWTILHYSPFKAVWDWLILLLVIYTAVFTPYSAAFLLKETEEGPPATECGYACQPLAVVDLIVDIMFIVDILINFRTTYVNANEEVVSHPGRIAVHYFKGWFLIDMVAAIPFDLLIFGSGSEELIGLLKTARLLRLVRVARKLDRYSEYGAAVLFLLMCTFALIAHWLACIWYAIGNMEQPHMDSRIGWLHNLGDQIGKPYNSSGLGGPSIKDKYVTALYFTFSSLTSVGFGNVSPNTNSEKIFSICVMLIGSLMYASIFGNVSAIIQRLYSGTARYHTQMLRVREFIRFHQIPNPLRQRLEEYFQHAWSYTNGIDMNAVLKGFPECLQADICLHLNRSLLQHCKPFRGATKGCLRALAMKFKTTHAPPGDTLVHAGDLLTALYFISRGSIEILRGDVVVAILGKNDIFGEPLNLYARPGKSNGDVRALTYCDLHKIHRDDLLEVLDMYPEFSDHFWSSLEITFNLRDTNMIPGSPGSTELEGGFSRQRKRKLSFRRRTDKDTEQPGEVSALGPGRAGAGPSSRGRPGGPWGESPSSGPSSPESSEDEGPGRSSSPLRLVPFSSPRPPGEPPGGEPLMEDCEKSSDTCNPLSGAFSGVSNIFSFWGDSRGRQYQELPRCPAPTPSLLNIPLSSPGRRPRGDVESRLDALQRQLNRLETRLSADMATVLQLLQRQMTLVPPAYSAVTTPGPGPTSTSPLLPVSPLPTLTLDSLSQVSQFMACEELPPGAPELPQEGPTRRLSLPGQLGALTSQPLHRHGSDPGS

[5] = Metabolic stability in rat liver microsome assessed as compound remaining at 20 uM measured after 32 mins in presence of NADP and GSH by HPLC analysis; assay type: ADME; details: liver microsomes, read-out: Stability
In short: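 Rat liver microsomes (final 2 mg/mL) in 50 mM phosphate pH 7.4 with 0.3 mM NADP+, 5.3 mM glucose-6-phosphate, G6PDH, 10 mM MgCl2 and 5 mM EDTA. 20 μM compound added at 37 °C. Aliquots at 0, 16 and 32 min were quenched in ice-cold acetonitrile and centrifuged. HPLC peak area at 254/280 nm was expressed relative to 0 min.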

Leishmania braziliensis [6] = test: Antileishmanial activity against wild type Leishmania braziliensis UA847 promastigotes […] assessed as inhibition of parasite growth incubated for 72 hrs by automatic microtiter plate reader analysis; assay type: functional, organism-based; in short: as §1
[7] = Cytotoxicity against mouse L929 cells assessed as inhibition of cell growth incubated for 72 hrs by MTS assay; assay type: toxicity, cell-based; in short: as §2
[8] = Hepatotoxicity against mouse TAMH cells assessed as cell viability at 7.8 to 125 uM incubated for 24 to 48 hrs by MTT assay; assay type: toxicity, cell-based; details: dose lower 7.8 µM, time lower 24 hrs, dose upper 125 µM, time upper 48 hrs, read-out: Activity
In short: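 TAMH mouse liver cells in FCS-free DMEM/F12 with 5% PANEXIN NTA, 10 mM nicotinamide and gentamicin. Seeded at 20 000/well and attached 24 h at 37 °C, 5% CO2. DMSO-diluted compounds were applied for 24 or 48 h. MTT was added for 4 h, formazan dissolved in DMSO and A570 read. Viability was background-corrected and expressed relative to DMSO controls; mean ± SD, ≥3 experiments.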

Leishmania amazonensis [9] = test: Antileishmanial activity against wild type Leishmania amazonensis LV78 promastigotes […] assessed as inhibition of parasite growth incubated for 72 hrs by automatic microtiter plate reader analysis; assay type: functional, organism-based; in short: as §1
[10] = target: T1, Voltage-gated inwardly rectifying potassium channel KCNH2; test: (§3) Inhibition of human ERG stably overexpressed in HEK293 cells assessed as remaining activity at 6 uM incubated for 30 mins by FLIPR assay; assay type: toxicity, cell-based; details: hek293, 0.5 h, 6 µM
In short: (§4)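 HEK-293 cells stably expressing hERG, seeded at 60 000/well and grown 24 h. Compounds were added in DMSO (final 0.5%) and incubated 30 min in the dark. After 20 s baseline, Tl+ stimulus (3 mM) was added and fluorescence (ex 485/em 535 nm) recorded for 2.5 min.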

hERG (KCNH2) = hERG (KCNH2) (Homo sapiens, UniProt Q12809); test: as §3; assay type: toxicity, cell-based; details: HEK293 cells stably overexpressing hERG, read-out: Activity; in short: as §4
hERG (KCNH2), sequence (Q12809 whole entry): as above

Leishmania braziliensis [11] = test: Antileishmanial activity against wild type Leishmania braziliensis UA847 amastigotes infected in mouse peritoneal macrophage assessed as inhibition of parasite growth incubated for 72 hrs by giemsa staining based analysis; assay type: functional, organism-based
In short: (§5)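 Mouse peritoneal macrophages (1 × 10^5/well on coverslips, DMEM + 10% heat-inactivated FBS, penicillin/streptomycin) adhered overnight at 37 °C, 5% CO2. They were infected overnight with late-log promastigotes at a 20:1 parasite:macrophage ratio. Cells were then treated with compound for 72 h at 37 °C and Giemsa-stained. Amastigotes per 100 macrophages were counted to derive IC50; mean ± SD of 3–4 independent experiments.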

Leishmania amazonensis [12] = test: Antileishmanial activity against wild type Leishmania amazonensis LV78 amastigotes infected in mouse peritoneal macrophage assessed as inhibition of parasite growth incubated for 72 hrs by giemsa staining based analysis; assay type: functional, organism-based; in short: as §5
Leishmania donovani [13] = test: Antileishmanial activity against wild type Leishmania donovani HU3 amastigotes infected in mouse peritoneal macrophage assessed as inhibition of parasite growth incubated for 72 hrs by giemsa staining based analysis; assay type: functional, organism-based
In short: (§6)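 Mouse peritoneal macrophages in DMEM + 10% heat-inactivated FBS, penicillin/streptomycin; 1 × 10^5 cells per well on coverslips, adhered overnight at 37 °C, 5% CO2, non-adherent cells washed off. Infected overnight with late-log promastigotes at parasite:macrophage 40:1. Compound exposure 72 h at 37 °C; Giemsa stain, amastigotes per 100 macrophages counted, IC50 derived; means ± SD of 3–4 independent experiments.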

Leishmania donovani [14] = test: Antileishmanial activity against miltefosine resistant Leishmania donovani HU3MILR40 amastigotes infected in mouse peritoneal macrophage assessed as inhibition of parasite growth incubated for 72 hrs by giemsa staining based analysis; assay type: functional, organism-based; in short: as §6
[15] = Cytotoxicity against mouse peritoneal macrophage assessed as inhibition of cell growth incubated for 72 hrs by giemsa staining based analysis; assay type: toxicity; details: peritoneal macrophages
[16] = Hepatotoxicity against human HepG2 cells assessed as cell viability at 125 uM incubated for 48 hrs by MTT assay; assay type: toxicity, cell-based; details: HepG2 cells, read-out: Activity
In short: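 HEP-G2 cells in RPMI 1640 + 10% heat-inactivated FBS, penicillin/streptomycin. Seeded at 15 000/well and attached 24 h at 37 °C, 5% CO2. Compounds were serially diluted in DMSO, with 24 or 48 h exposure. MTT (2.5 mg/mL solution) was added for 4 h, formazan dissolved in DMSO and A570 read. Viability was background-corrected against DMSO-treated cell controls; mean ± SD, ≥3 experiments.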

Row | Compound | IC50 (Leishmania major) [µM] | IC50 (RAW264.7) [µM] | IC50 (Leishmania donovani [1]) [µM] | IC50 (Leishmania donovani [2]) [µM] | remaining at 32 min, 20 µM [3] [%] | IC25 [4] [µM] | remaining at 32 min, 20 µM [5] [%] | IC50 (Leishmania braziliensis [6]) [µM] | IC50 at 72 h [7] [µM] | viability at up to 125 µM [8] [%] | IC50 (Leishmania amazonensis [9]) [µM] | inhibition (INH) [10] | activity at 0.5 h, 6 µM (hERG (KCNH2)) [%] | IC50 (Leishmania braziliensis [11]) [µM] | IC50 (Leishmania amazonensis [12]) [µM] | IC50 (Leishmania donovani [13]) [µM] | IC50 (Leishmania donovani [14]) [µM] | IC50 at 72 h [15] [µM] | viability at 48 h, 125 µM [16] [%]
1 | COc1ccc(Cn2ccn3cc([N+](=O)[O-])nc3c2=O)cc1 | 6.9 | > 100 | > 18.5 | > 12.4 | 100 | > 2 | 100 | > 20 | > 100 | > 50 | > 20 |  |  |  |  |  |  |  | 
2 | CS(=O)(=O)c1ccc(OCC2Cn3cc([N+](=O)[O-])nc3O2)cc1 (configuration not stated) | > 20 | > 100 | 4.5 | > 20 | 100 | 15.2 | 100 | > 20 | > 100 | > 50 | > 20 |  |  |  |  |  |  |  | 
3 | CSc1ccc(NC(=O)c2ncc([N+](=O)[O-])[nH]2)cc1 | > 20 | > 68.7 | > 13.9 | > 20 | 68.2 | > 12.5 | 18.4 | > 20 | 84.7 | 56 | > 20 | Not_active |  |  |  |  |  |  | 
4 | CSc1ccc(NCc2ncc([N+](=O)[O-])n2C)cc1 | 9.5 | > 100 | 11.9 | > 20 | 73.4 | 3.1 | 0 | > 20 | > 100 | > 50 | > 20 |  | 48 |  |  |  |  |  | 
5 | Cn1c([N+](=O)[O-])cnc1COc1ccc(S(C)(=N)=O)cc1 (configuration not stated) | 2.7 | > 100 | 12.3 | 12.2 | 100 | > 100 | 100 | 9.6 | > 100 | > 50 | 14.6 | Not_active |  |  |  |  |  |  | 
6 | Cn1c([N+](=O)[O-])cnc1C(=O)Nc1ccc(F)cc1C(F)(F)F | 1.2 | > 100 | 12.2 | 8.1 | 100 | > 6.2 | 100 | 2.3 | > 100 | > 50 | 4.5 |  |  | > 10 | > 10 | > 10 | > 10 | > 100 | 
7 | CSc1ccc(Cn2ccn3cc([N+](=O)[O-])nc3c2=O)cc1 | 8.9 | 48.1 | > 20 | > 16.6 | 100 | > 2 | 93.1 | > 20 | > 57.5 | > 50 | > 20 |  |  |  |  |  |  |  | 
8 | CSc1ccc(OCc2ncc(C#N)n2C)cc1 | > 20 | > 99.8 | > 20 | > 20 | 82.6 | 27.1 | 8.2 | > 20 | > 100 | > 50 | > 20 |  |  |  |  |  |  |  | 
9 | Cn1c([N+](=O)[O-])cnc1CCc1ccc(S(C)(=N)=O)cc1 (configuration not stated) | 11.8 | > 100 | > 20 | > 20 | 100 | 49.4 | 100 | > 20 | > 100 | > 50 | > 20 |  |  |  |  |  |  |  | 
10 | CSc1ccc(C(=O)Nc2ccc3c(c2)B(O)OC3(C)C)cc1 | 3.9 | 73.6 | 15.4 | 11.9 | 61.3 | > 6.2 | 8 | 4.4 | > 100 | > 50 | 3.6 |  | 66 | > 10 | > 10 | > 10 | > 10 | > 100 | 54
11 | CSc1ccc(CCc2ncc([N+](=O)[O-])n2C)cc1 | 9.1 | > 91.7 | 7.1 | 12.5 | 47.5 | 9.8 | 0 | 17.5 | > 100 | > 50 | 27.2 |  | 64 |  |  |  |  |  | 
12 | Cn1c([N+](=O)[O-])cnc1C(=O)N1CCS(=O)(=O)CC1 | 3.4 | > 100 | 13.7 | 7.5 | 100 | > 6.2 | 100 | 12.2 | > 100 | > 50 | 13.3 |  |  |  |  |  |  |  | 
13 | CSc1ccc(NC(=O)c2ncc([N+](=O)[O-])n2C)cc1 | 6.5 | > 100 | > 20 | > 20 | 6.9 | > 3.1 | 0 | > 20 | > 100 | > 50 | > 20 |  |  |  |  |  |  |  | 
14 | C[S+]([O-])c1ccc(C(=O)Nc2ccc3c(c2)B(O)OC3(C)C)cc1 (configuration not stated) | > 20 | > 100 | > 20 | > 16.8 | 100 | 25.7 | 95.2 | > 20 | > 100 | > 50 | > 20 | Not_active |  |  |  |  |  |  | 54.2
